Measurements taken from ChEMBL document CHEMBL1143936, “Role of benzimidazole (Bid) in the delta-opioid agonist pseudopeptide H-Dmt-Tic-NH-CH(2)-Bid (UFP-502)” (Bioorg Med Chem, 2008).

Key:
Rattus norvegicus [1] = species: Rattus norvegicus; assay: Selectivity ratio of Sprague-Dawley rat mu opioid receptor to Sprague-Dawley rat delta opioid receptor
Procedure, shortened: (§1)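 Ratio of the Ki values for δ and μ sites, both from the same rat brain synaptosome competition binding assay (2.5 h, 23 °C; Cheng–Prusoff Ki).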

[2] = biological target: Delta-type opioid receptor (Rattus norvegicus, UniProt P33533); assay: Binding affinity to delta opioid receptor in Sprague-Dawley rat brain membrane; assay type: cell membranes
Sequence of Delta-type opioid receptor (Rattus norvegicus, UniProt P33533) (P33533 whole entry): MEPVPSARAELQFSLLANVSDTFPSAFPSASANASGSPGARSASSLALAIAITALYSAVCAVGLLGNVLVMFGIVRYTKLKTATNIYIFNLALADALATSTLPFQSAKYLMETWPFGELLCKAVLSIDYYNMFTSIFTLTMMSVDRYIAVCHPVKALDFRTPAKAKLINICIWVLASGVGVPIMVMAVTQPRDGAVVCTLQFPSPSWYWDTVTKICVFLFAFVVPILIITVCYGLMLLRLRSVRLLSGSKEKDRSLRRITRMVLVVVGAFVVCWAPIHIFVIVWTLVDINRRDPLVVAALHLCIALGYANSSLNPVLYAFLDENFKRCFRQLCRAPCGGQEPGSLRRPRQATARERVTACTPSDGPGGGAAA
Procedure, shortened: (§2)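 Competition binding at equilibrium (2.5 h, 23 °C) on brain P2 synaptosomal membranes from Sprague-Dawley rats. Membranes were preincubated to strip endogenous opioid peptides and stored at −80 °C in buffered 20% glycerol. Filtration used GFC filters pre-soaked in 0.1% polyethylenimine, washed three times with ice-cold buffered BSA. Five to eight doses were run in duplicate, 3–5 independent membrane preparations each. Ki by Cheng–Prusoff, mean ± SE.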

Mu-type opioid receptor [3] = biological target: Mu-type opioid receptor (Rattus norvegicus, UniProt P33535); assay: Binding affinity to mu opioid receptor in Sprague-Dawley rat brain membrane; assay type: cell membranes; procedure, shortened: as §2
Sequence of Mu-type opioid receptor (Rattus norvegicus, UniProt P33535) (P33535 whole entry): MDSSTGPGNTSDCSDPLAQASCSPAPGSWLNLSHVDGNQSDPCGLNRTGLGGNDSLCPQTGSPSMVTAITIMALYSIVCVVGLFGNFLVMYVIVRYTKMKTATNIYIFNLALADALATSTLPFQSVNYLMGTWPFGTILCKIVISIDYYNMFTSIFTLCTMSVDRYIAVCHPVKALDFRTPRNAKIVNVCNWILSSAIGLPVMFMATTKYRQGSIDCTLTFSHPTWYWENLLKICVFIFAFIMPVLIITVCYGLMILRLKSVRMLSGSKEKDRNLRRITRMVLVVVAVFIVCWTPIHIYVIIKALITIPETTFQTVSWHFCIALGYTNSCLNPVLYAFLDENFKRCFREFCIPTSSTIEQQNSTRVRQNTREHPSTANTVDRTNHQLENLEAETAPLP

[4] = biological target: T1, Delta-type opioid receptor (Mus musculus, UniProt P32300); assay: Antagonist activity at delta opioid receptor assessed as DPDPE-stimulated mouse vas deferens contraction; assay type: functional, tissue-based; details: read-out: pA2 (converted)
T1 sequence (P32300 whole entry): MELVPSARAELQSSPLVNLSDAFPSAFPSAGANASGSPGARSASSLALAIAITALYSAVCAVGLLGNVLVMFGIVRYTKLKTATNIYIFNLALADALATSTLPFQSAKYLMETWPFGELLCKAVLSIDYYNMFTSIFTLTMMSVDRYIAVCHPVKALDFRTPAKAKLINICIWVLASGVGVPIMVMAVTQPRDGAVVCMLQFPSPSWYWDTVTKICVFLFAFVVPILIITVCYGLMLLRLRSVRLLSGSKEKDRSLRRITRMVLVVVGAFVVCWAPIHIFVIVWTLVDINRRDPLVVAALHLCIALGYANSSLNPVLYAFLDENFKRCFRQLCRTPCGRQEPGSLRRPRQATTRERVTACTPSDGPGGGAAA
Procedure, shortened: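 Mouse vas deferens in an organ bath with physiological salt buffer, pH 7.5, electrically stimulated. Antagonism was measured against the δ agonist DPDPE and expressed as pA2 from a Schild plot.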

Mu-type opioid receptor [5] = biological target: Mu-type opioid receptor (Cavia porcellus, UniProt P97266); assay: Agonist activity at mu opioid receptor assessed as inhibition of electrically-stimulated Hartley guinea pig contraction; assay type: functional, Hartely
Sequence of Mu-type opioid receptor (Cavia porcellus, UniProt P97266) (P97266 whole entry): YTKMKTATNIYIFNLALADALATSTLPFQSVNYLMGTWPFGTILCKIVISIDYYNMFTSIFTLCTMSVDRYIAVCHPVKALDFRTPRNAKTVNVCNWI
Procedure, shortened: (§3)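 Isolated tissues in organ baths of balanced physiological salt buffer, pH 7.5. δ: single mouse vas deferens. μ: 2–3 cm myenteric plexus–longitudinal muscle strips from the small intestine of male Hartley guinea pigs. Read-out was inhibition of electrically evoked contraction; IC50 from dose–response curves, mean ± SE of separate assays. Internal standards were DPDPE (vas deferens) and PL-017 (ileum).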

[6] = biological target: T1, Delta-type opioid receptor; assay: Agonist activity at delta opioid receptor assessed as inhibition of electrically-stimulated mouse vas deferens contraction; assay type: functional, tissue-based; procedure, shortened: as §3
Rattus norvegicus [7] = species: Rattus norvegicus; assay: Selectivity ratio of rat delta opioid receptor to rat mu opioid receptor; procedure, shortened: as §1

| Structure (SMILES) | Ratio Ki (Rattus norvegicus [1]) | Ki [2] [nM] | Ki (Mu-type opioid receptor [3]) [nM] | Kb [4] [nM] | IC50 (Mu-type opioid receptor [5]) [nM] | IC50 [6] [nM] | Ratio Ki (Rattus norvegicus [7]) |
| --- | --- | --- | --- | --- | --- | --- | --- |
| Cc1cc(O)cc(C)c1C[C@H](N)C(=O)N1Cc2ccccc2C[C@H]1C(=O)NCc1nc2ccccc2o1 | 5 | 0.283 | 1.42 | 0.38 | 170 | – | – |
| Cc1cc(O)cc(C)c1C[C@H](N)C(=O)N1Cc2ccccc2C[C@H]1C(=O)NCc1ncc[nH]1 | 10 | 0.114 | 1.18 | – | 113 | 3.63 | – |
| Cc1cc(O)cc(C)c1C[C@H](N)C(=O)N1Cc2ccccc2C[C@H]1C(=O)NCC1Cc2ccccc2C1 | – | 0.199 | 0.16 | – | 28.4 | 129 | 1.2 |
| Cc1cc(O)cc(C)c1C[C@H](N)C(=O)N1Cc2ccccc2C[C@H]1C(=O)NCc1nc(-c2ccccc2)c[nH]1 | 15 | 0.443 | 6.74 | 0.398 | 154 | – | – |
| Cc1cc(O)cc(C)c1C[C@H](N)C(=O)N1Cc2ccccc2C[C@H]1C(=O)NCc1cc2ccccc2[nH]1 | 10.6 | 0.066 | 0.7 | 0.355 | 209 | – | – |
| Cc1cc(O)cc(C)c1C[C@H](N)C(=O)N1Cc2ccccc2C[C@H]1C(=O)NCc1nc2ccccc2s1 | 7.3 | 0.145 | 1.06 | 0.427 | 129 | – | – |
| Cc1cc(O)cc(C)c1C[C@H](N)C(=O)N1Cc2ccccc2C[C@H]1C(=O)NCc1nc2ccccc2[nH]1 | – | – | – | – | 35.5 | 0.94 | – |
